The values below come from ChEMBL document CHEMBL4513216, “Probing the Open Global Health Chemical Diversity Library for Multistage-Active Starting Points for Next-Generation Antimalarials” (ACS Infect Dis, 2020).

This data set can be described thus: Toxicity liver stage against HepG2, at 10uM. In kind it is cell-based. Details: test concentration 10 uM, cell line HepG2-A16-CD81EGFP. The settings on record: human, HepG2-A16-CD81EGFP cells; read-out: INHIBITION
A digest of the protocol:
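Uninfected HepG2-A16-CD81EGFP cells, 3 × 10^3 per well, 1536-well, plated on prespotted compound at 10 μM final, parasite-free screening media added to match infected plates; puromycin 10 μM positive, DMSO 0.5% negative; run in parallel with 48 h PbLuc assay at 37 °C, 5% CO2; viability by CellTiter-Glo luminescence, normalized to controls.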
Take `CC(=O)N1CC[C@H](c2nnc(Cc3c[nH]c4ccccc34)o2)C1`: the cytotoxicity at 10 µM turned out to be 8.12%.

As to `Cc1cc(CN(C)CCC(O)c2ccccc2)no1` (stereo not given), the cytotoxicity at 10 µM was 0.238%.

With `CC(C)OCC(=O)Nc1ccc(Oc2ccc3c(c2)OCO3)nc1`, the cytotoxicity at 10 µM is -13.1%.

As for `CCN(CC)c1nc2ccsc2c(=O)n1CCC(=O)NCc1cccs1`, the cytotoxicity at 10 µM was -5.27%.

Turning to `COc1ccc(Cl)cc1NC(=O)CN1CCc2nc(NC(C)=O)sc2C1`, the cytotoxicity at 10 µM was -4.2%.

On to `Cc1ccc(C(=O)N2CCc3ncc(Cn4cccn4)n3CC2)cn1`, for which the cytotoxicity at 10 µM is 7.25%.

Take `Cc1cccc(CN2C[C@@H]3CN(C(=O)c4ccco4)C[C@@H]3C2=O)c1`: the cytotoxicity at 10 µM is -3.72%.

Consider `CC(=O)N1CCOC2(CCCN(Cc3ccc(Cl)c(C(F)(F)F)c3)C2)C1` (stereo not given), for which the cytotoxicity at 10 µM was found to be 3.68%.

For `O=C(O)CN1CCC2(CCc3ccccc32)CC1`, the cytotoxicity at 10 µM was -3.7%.

Turning to `Cc1nc(CO[C@@H]2CN(Cc3ccccn3)[C@@H]3COC[C@@H]32)cs1`, the cytotoxicity at 10 µM was determined as 5.45%.

Turning to `COCC1CN(C(=O)N2CCCC2)Cc2cnn(CC3CCCC3)c21` (stereo not given), the cytotoxicity at 10 µM is 9.23%.

Consider `Nc1nc2c(s1)C(c1c(F)cccc1Cl)CC(=O)N2` (stereo not given), for which the cytotoxicity at 10 µM was 4.21%.

Regarding `CCC1=NC(SCC(=O)c2ccc(Cl)cc2)c2cc(CC)sc2N1` (stereo not given), the cytotoxicity at 10 µM amounted to 8.16%.

As to `Cc1nn(C)c2cn(CC(=O)N3CCN(c4ccccn4)CC3)nc12`, the cytotoxicity at 10 µM came to 3.57%.

For `Cc1ccn(-c2ccnc(N3CCSCC3)n2)n1`, the cytotoxicity at 10 µM worked out at 9.87%.

As to `O=C(c1c(F)cccc1F)N1CCC[C@@H]1Cn1c(=O)oc2ccccc21`, the cytotoxicity at 10 µM stood at 4.42%.

`COCC(=O)NCCc1nc2cc(-c3ccc(OC)cc3)ncn2n1`: the cytotoxicity at 10 µM was 10.5%.

As for `COc1c(CNCCc2c[nH]c3ccccc23)c(C)nn1C`, the cytotoxicity at 10 µM was 15%.

For the compound `CN1CCN(c2ccccc2CNC(=O)Cc2cccc(F)c2)CC1`, the cytotoxicity at 10 µM is -6.29%.

In the case of `N#CCCN(Cc1cccnc1)C(=O)c1cc(Cl)c[nH]1`, the cytotoxicity at 10 µM is -18.4%.

In the case of `CN1CCN(C)C(CNC(=O)N(C)Cc2ccc(Cl)c(F)c2)C1` (stereo not given), the cytotoxicity at 10 µM was determined as 6.32%.

Take `COc1cccc(CC(C)NC(=O)NC(C)C)c1` (stereo not given): the cytotoxicity at 10 µM turned out to be 4.72%.

For the compound `COc1cccc(CC(C)NC(=O)NCCNC(C)=O)c1` (stereo not given), the cytotoxicity at 10 µM is 7.89%.

In the case of `Cc1ccc(C(=O)N2CCN(c3ncnc4nc(N)ccc34)CC2)cc1`, the cytotoxicity at 10 µM was 8.88%.

For `O=C(c1ccoc1)N1CCC(O)(C(F)(F)F)CC1`, the cytotoxicity at 10 µM was determined as 3.88%.

Regarding `CCCn1nc(C(=O)NCc2nnc3n2CCC3)ccc1=O`, the cytotoxicity at 10 µM was -3.18%.

As for `CCc1nc(CN2CC(C(=O)OC)O[C@H](C)C2)cs1` (stereo not given in full), the cytotoxicity at 10 µM was -10.9%.

Take `O=C(O)c1ccn(-c2ccccc2NS(=O)(=O)c2cccc(F)c2)n1`: the cytotoxicity at 10 µM was -18.6%.

As for `O=C1CN(c2ccc(CNC(=O)c3ccc[nH]3)cc2F)CCN1`, the cytotoxicity at 10 µM amounted to 1.28%.

For `CC(CNC(=O)NCCCc1cc(N)n(-c2ccccc2)n1)N(C)C` (stereo not given), the cytotoxicity at 10 µM was 11.9%.

Consider `CC(C)CCn1ccc(NC(=O)N2CCCC2C(C)(C)O)n1` (stereo not given), for which the cytotoxicity at 10 µM stood at 5.07%.

As to `COc1ccc(CNCCc2cc(F)cc3c2OCOC3)c(OC)c1`, the cytotoxicity at 10 µM is -3.41%.

As for `Cc1csc(N2CCN(Cc3nccn3C)CC2C)n1` (stereo not given), the cytotoxicity at 10 µM was -0.274%.

In the case of `Cc1n[nH]c(C)c1CNC(=O)N1CCCC(Cc2nccn2C)C1` (stereo not given), the cytotoxicity at 10 µM was -19.2%.

Consider `CN(C)c1cc(C(=O)NCC2(c3cccc(F)c3)CCOCC2)ccn1`, for which the cytotoxicity at 10 µM was found to be 8.8%.

Take `Cn1ccc2c(C(=O)N3CCC4(CCOC4)C3)cccc21` (stereo not given): the cytotoxicity at 10 µM is -152%.

`Cc1cc(C)n(-c2ccc(C(=O)NCC(c3cccs3)N(C)C)cc2)n1` (stereo not given): the cytotoxicity at 10 µM is 4.58%.

Take `O=C1CCCN1CC1CCCCN1C(=O)Nc1cccnc1` (stereo not given): the cytotoxicity at 10 µM was -0.123%.

For `CCc1nnc2n1CCN(CC(O)CN1CCC(C)CC1)C2` (stereo not given), the cytotoxicity at 10 µM is -7.37%.

As to `Cc1ccccc1C1(CNC(=O)c2ccc(S(C)(=O)=O)cc2)CC1`, the cytotoxicity at 10 µM was -7.16%.

As to `CNC(=O)c1ccc2c(c1O)OC(C)(C)C2`, the cytotoxicity at 10 µM is -6.08%.

Take `CCOc1ccc(C#N)cc1NC(=O)N1CCOC(C(N)=O)C1` (stereo not given): the cytotoxicity at 10 µM stood at 12.9%.

In the case of `COC1CCCN(C(=O)c2sc(CC(C)C)nc2C)C1` (stereo not given), the cytotoxicity at 10 µM is 10.9%.

As for `Cc1ccc2ncnc(N3CCOCC3c3c(C)nn(C)c3C)c2c1` (stereo not given), the cytotoxicity at 10 µM was found to be 12.2%.

Regarding `CCN(Cc1nc(C(C)C)no1)Cc1cccs1`, the cytotoxicity at 10 µM was -8.57%.

In the case of `CC1Cc2ccccc2N1Cc1occc1C(=O)OCC(N)=O` (stereo not given), the cytotoxicity at 10 µM was -9.18%.

On to `CC(C)c1ccc(-c2nnn(CCNS(C)(=O)=O)n2)cc1`, for which the cytotoxicity at 10 µM is -3.51%.

For the compound `CC(=O)c1c(F)cccc1N1CCC(CS(N)(=O)=O)CC1`, the cytotoxicity at 10 µM was -7.79%.

Regarding `Cc1nc(C)n(CC2CN(CC(=O)Nc3nccs3)CCO2)n1` (stereo not given), the cytotoxicity at 10 µM is -13.8%.

Turning to `CNC(=O)[C@@H]1C[C@@H]2CCN(Cc3ccoc3)C[C@H]2O1`, the cytotoxicity at 10 µM was -108%.

Regarding `O=C(c1cscn1)N1CC[C@H]2C[C@H](c3nnc(C4CC4)o3)O[C@@H]2C1`, the cytotoxicity at 10 µM was -111%.

Consider `O=C(c1ccco1)N1CC[C@@H]2[C@H]1CCC(=O)N2c1ccccc1`, for which the cytotoxicity at 10 µM is -110%.

As for `Cc1cc2cc(NC(=O)Cn3ncc(N4CCCC4)cc3=O)ccc2o1`, the cytotoxicity at 10 µM is -0.273%.

Turning to `CCCn1cnnc1CNC(=O)C1COc2cc(OC)ccc2C1` (stereo not given), the cytotoxicity at 10 µM came to 3.21%.

`CCc1nnc(CN(CC)C(=O)C(C)n2ccnc2C(C)C)o1` (stereo not given): the cytotoxicity at 10 µM worked out at 6.23%.

Regarding `O=C(O)c1cc(-n2cc3c(n2)CCC3)cc(S(=O)(=O)NC2CCCC2)c1`, the cytotoxicity at 10 µM was -2.05%.

Regarding `COCCn1cncc1CN1CCCC(C)(c2ccccc2)C1` (stereo not given), the cytotoxicity at 10 µM is 0.363%.

For `CCn1nc(C(=O)N2CCNCC2C(=O)Nc2ccc(C)nc2)cc1C` (stereo not given), the cytotoxicity at 10 µM came out at 10.2%.

In the case of `Clc1ccccc1OC1CCN(CC2CCOC2)CC1` (stereo not given), the cytotoxicity at 10 µM is -9.85%.

With `O=C(NCCN1CCOC1=O)c1cc(-c2ccccc2)on1`, the cytotoxicity at 10 µM came to 12.3%.

On to `CN(C)c1ncnc2c1CCN(C(=O)CN1CCCCC1)C2`, for which the cytotoxicity at 10 µM is -0.747%.

Take `CCCc1cc(N2CCC(NCCc3ccc(O)cc3)CC2)nc(C)n1`: the cytotoxicity at 10 µM was -6%.

Consider `NC(=O)c1cc2c(nc1-c1ccoc1)CCC2`, for which the cytotoxicity at 10 µM amounted to 0.562%.

Turning to `Cc1n[nH]c(C)c1Sc1ccccc1NC(=O)N1CCOCC1`, the cytotoxicity at 10 µM amounted to 4.63%.

For `NCCc1n[nH]c(=O)n1-c1cccc2ccccc12`, the cytotoxicity at 10 µM worked out at 3.96%.

As to `Cc1ccsc1-c1nc(CN(C)Cc2noc(C(C)C)n2)c(C)o1`, the cytotoxicity at 10 µM is -5.85%.

As for `Cc1nccn1CCCC(=O)N1CCC2(CCC(=O)N(C(C)C)C2)CC1`, the cytotoxicity at 10 µM is -10.8%.

In the case of `COc1ccnc(N2CCC3(CCCN(CC4CC4)C3=O)C2)n1` (stereo not given), the cytotoxicity at 10 µM is 1.13%.

On to `CCn1nc(CNC(=O)C2CC(=O)N(C3CCCC3)C2)c2ccccc21` (stereo not given), for which the cytotoxicity at 10 µM was -25.8%.

On to `O=S(=O)(NCC1CCOc2ccccc2C1)N1CCOCC1` (stereo not given), for which the cytotoxicity at 10 µM was -9.75%.

With `COCC1CCCN(C(=O)c2cc(Cn3ccc4ccccc43)[nH]n2)C1` (stereo not given), the cytotoxicity at 10 µM was -11.5%.

With `Cc1nc(CN2CCCC(Cn3cncn3)C2)nc2ccccc12` (stereo not given), the cytotoxicity at 10 µM is -16.2%.

Turning to `COC(=O)c1cc(C(=O)N2CCN(C)CC2)n(-c2ccccc2)n1`, the cytotoxicity at 10 µM is -13.2%.

In the case of `CC(NC(=O)CSCC(=O)Nc1ccccc1)c1ccccc1` (stereo not given), the cytotoxicity at 10 µM was -6.17%.

Turning to `Cc1nc2ccnn2c(C)c1CCC(=O)N1CCN(C2CC2)CC1`, the cytotoxicity at 10 µM was -7.2%.

Take `Cc1cccc(OCCNC(=O)CN2CCCC2Cn2cccn2)c1` (stereo not given): the cytotoxicity at 10 µM was -9.46%.

Consider `Cc1cc(C)c(CNC(=O)NCc2ccc3c(c2)CCC3)c(=O)[nH]1`, for which the cytotoxicity at 10 µM worked out at 10.4%.

For `CCNc1cc2c(nn1)CCN(C(=O)CC1CCCCC1)C2`, the cytotoxicity at 10 µM is -10.3%.

As for `Cc1nc(CN2CCN(C(=O)c3ccn(C)c(=O)c3)CC2)cs1`, the cytotoxicity at 10 µM amounted to 1.73%.

Regarding `CCC1CN(C(=O)NCCOc2ccc3c(c2)OCO3)CCO1` (stereo not given), the cytotoxicity at 10 µM was -4.25%.

For the compound `Cc1cn2c(n1)CCC(NC(=O)c1nc(C)ncc1Cl)C2` (stereo not given), the cytotoxicity at 10 µM is -3.13%.

With `OCC1CCCN1c1cc(N2CCc3ccccc3C2)ncn1` (stereo not given), the cytotoxicity at 10 µM amounted to 2.53%.

For `Cn1cc(CN2CC[C@H]3O[C@H](C(=O)Nc4cnccn4)CC[C@H]32)cn1`, the cytotoxicity at 10 µM was -135%.

Turning to `O=C1C[C@H]2[C@@H](CCN2C(=O)c2ccccc2)N1CCN1CCOCC1`, the cytotoxicity at 10 µM is -3.33%.

Regarding `Cc1occc1C(=O)N1CCC2(CC1)CN(Cc1nccs1)CCO2`, the cytotoxicity at 10 µM stood at 5.22%.

Take `CO[C@H]1CCN(Cc2cccc(C)n2)[C@@H]2CN(Cc3cccnc3)C[C@H]12`: the cytotoxicity at 10 µM was -11.3%.

Turning to `COCCN1C[C@@H]2[C@@H](OC)CCN(Cc3ccsc3)[C@@H]2C1`, the cytotoxicity at 10 µM came to 2.78%.

On to `CN1CC(=O)N(c2cnn(C)c2)CC12CCN(CC1CC1)C2` (stereo not given), for which the cytotoxicity at 10 µM turned out to be 7.6%.

Take `CCCS(=O)(=O)N1C[C@@H](Oc2ncccc2F)[C@H]2OCCC[C@H]21`: the cytotoxicity at 10 µM worked out at 2.95%.

For the compound `c1cnc2c(c1)cc([C@H]1CCCO1)n2CCN1CCOCC1`, the cytotoxicity at 10 µM was -11.3%.

Regarding `CC(C)NC(=O)CC1COC2(CCN(Cc3cccs3)CC2)C1` (stereo not given), the cytotoxicity at 10 µM was found to be 4.57%.

As to `CCOCc1nnc2n1CCN(Cc1c(C)noc1C)CC2`, the cytotoxicity at 10 µM is -95.3%.

Regarding `CC(C)C(=O)N1CCCC2(C1)CN(c1nncs1)CCO2` (stereo not given), the cytotoxicity at 10 µM is -104%.

Consider `O=C(NC[C@]12COC[C@H]1CN(CC1CCOCC1)C2)c1ccccc1`, for which the cytotoxicity at 10 µM was -5.15%.

`CSc1ncccc1C(=O)N1C[C@@H]2CC[C@H]1CN(C(=O)N(C)C)C2`: the cytotoxicity at 10 µM was 1.71%.
